Experimental findings from ChEMBL document CHEMBL1124270, “Quinolone antibacterial agents. Synthesis and structure-activity relationships of 8-substituted quinoline-3-carboxylic acids and 1,8-naphthyridine-3-carboxylic acids” (1988) are described below.

Structures are written as SMILES. Converted amounts (≈) assume the structure as drawn.

Holding throughout (format): functional
For assay [1], the system named is Escherichia coli. Nature of the assay: Minimum concentration needed to produce linear DNA at an intensity relative to oxolinic at 10 ug/mL in Escherichia coli H560 in vitro. An outline of the steps: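 DNA gyrase cleavage test, run as previously described: end point is the lowest drug level (µg/mL) that yields linear DNA at a band intensity matching oxolinic acid at 10 µg/mL. Values come from duplicate or triplicate experiments and are stated as accurate to ±50%.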

For assay [2], the system named is Escherichia coli. Nature of the assay: Minimum inhibitory concentration against Escherichia coli H560 in vitro.
The subject of assay [3] is Escherichia coli. Nature of the assay: Minimum inhibitory concentration against Escherichia coli vogel in vitro.
The subject of the next assay is Enterobacter cloacae. Nature of the assay: Minimum inhibitory concentration against Enterobacter cloacae HA 2646 in vitro.
The next assay has as its system Klebsiella pneumoniae. Nature of the assay: Minimum inhibitory concentration against Klebsiella pneumoniae MGH-2 in vitro.
Assay [4] deals with Mus musculus. Nature of the assay: In vivo potency against Escherichia coli vogel using mouse protection assay when given perorally. The note with it: po, read-out: PD50.
The subject of assay [5] is Mus musculus. Nature of the assay: In vivo potency against Staphylococcus aureus using mouse protection assay when given orally. The following applies: po, read-out: PD50.
In another assay the test system is Pseudomonas aeruginosa. Nature of the assay: Minimum inhibitory concentration against Pseudomonas aeruginosa UI-18 in vitro.
Another assay has as its system Providencia rettgeri. Nature of the assay: Minimum inhibitory concentration against Providencia rettgeri H1771 in vitro.
Another assay relates to Streptococcus pyogenes. The assay is described as follows: (§1) Minimum inhibitory concentration against Streptococcus pyogenes C203 in vitro.
In assay [6] the test system is Streptococcus pneumoniae. Nature of the assay: Minimum inhibitory concentration against Streptococcus pneumoniae SV-1 in vitro.
The test system of assay [7] is Staphylococcus aureus. The assay is described as follows: Minimum inhibitory concentration against Staphylococcus aureus H228 in vitro.
In assay [8] the test system is Staphylococcus aureus. Nature of the assay: Minimum inhibitory concentration against Staphylococcus aureus UC-76 in vitro.
The next assay relates to Enterococcus faecalis. Nature of the assay: Minimum inhibitory concentration against Streptococcus faecalis MGH-2 in vitro.
The subject of assay [9] is Mus musculus. The assay is described as follows: In vivo potency against Streptococcus pneumoniae using mouse protection assay when given orally. The following applies: po, read-out: PD50.
The subject of assay [10] is Mus musculus. The assay is described as follows: In vivo potency against Escherichia coli vogel using mouse protection assay when given subcutaneously. The following applies: sc, read-out: PD50.
In assay [11] the test system is Staphylococcus aureus. The assay is described as follows: In vivo potency against Staphylococcus aureus using mouse protection assay following p.o. administration. The following applies: po, read-out: PD50.
The subject of assay [12] is Staphylococcus aureus. The assay is described as follows: In vivo potency against Staphylococcus aureus using mouse protection assay following s.c. administration. The following applies: sc, read-out: PD50.
Assay [13] deals with Streptococcus pneumoniae. The assay is described as follows: In vivo potency against Streptococcus pneumoniae using mouse protection assay following p.o. administration. The note with it: po, read-out: PD50.
Assay [14] deals with Streptococcus pneumoniae. The assay is described as follows: In vivo potency against Streptococcus pneumoniae using mouse protection assay following s.c. administration. The note with it: sc, read-out: PD50.
In another assay the test system is Bacteria. Described as §1.

In the assay with Escherichia coli [1], `NCC1CCN(c2c(F)cc3c(=O)c(C(=O)O)cn(C4CC4)c3c2F)C1` (stereo not given) showed a DNA cleavage conc (gyrase) of 0.25 µg/mL. Also, the MIC in the assay with Escherichia coli [2] was 0.006 µg/mL (≈ 0.0165 µM); in the assay with Escherichia coli [3] it was 0.025 µg/mL (≈ 0.0688 µM); in the assay with Enterobacter cloacae, 0.05 µg/mL (≈ 0.138 µM); in the assay with Klebsiella pneumoniae, 0.05 µg/mL (≈ 0.138 µM); in the assay with Pseudomonas aeruginosa it was 0.2 µg/mL (≈ 0.55 µM); against Providencia rettgeri it was 0.1 µg/mL (≈ 0.275 µM). For the same compound, the MIC came out at 0.013 µg/mL (≈ 0.0358 µM) in the assay with Streptococcus pyogenes; 0.006 µg/mL (≈ 0.0165 µM) in the assay with Streptococcus pneumoniae [6]; 0.025 µg/mL (≈ 0.0688 µM) against Staphylococcus aureus [7]; 0.003 µg/mL (≈ 0.00826 µM) in the assay on Staphylococcus aureus [8]; 0.013 µg/mL (≈ 0.0358 µM) with Enterococcus faecalis. Also, the values for the ED50 in the assay on Mus musculus [4], in the assay on Mus musculus [5] and in the assay on Mus musculus [9] were 6 mg/kg, 78 mg/kg and 10 mg/kg, respectively.
In the assay on Escherichia coli [1], `NCC1CCN(c2nc3c(cc2F)c(=O)c(C(=O)O)cn3C2CC2)C1` (stereo not given) registered a DNA cleavage conc (gyrase) of 0.5 µg/mL. Moreover, the MIC with Escherichia coli [2] was determined as 0.025 µg/mL (≈ 0.0722 µM); against Escherichia coli [3] it was 0.1 µg/mL (≈ 0.289 µM); against Enterobacter cloacae, 0.1 µg/mL (≈ 0.289 µM); with Klebsiella pneumoniae, 0.1 µg/mL (≈ 0.289 µM); against Pseudomonas aeruginosa, 0.2 µg/mL (≈ 0.577 µM); in the assay on Providencia rettgeri, 0.4 µg/mL (≈ 1.15 µM). In addition, the MIC with Streptococcus pyogenes amounted to 0.025 µg/mL (≈ 0.0722 µM); in the assay on Streptococcus pneumoniae [6], 0.1 µg/mL (≈ 0.289 µM); in the assay on Staphylococcus aureus [7], 0.2 µg/mL (≈ 0.577 µM); with Staphylococcus aureus [8], 0.006 µg/mL (≈ 0.0173 µM); in the assay with Enterococcus faecalis, 0.025 µg/mL (≈ 0.0722 µM). Besides, the ED50 in the assay with Mus musculus [4] turned out to be 17 mg/kg; in the assay on Mus musculus [5] it was 55 mg/kg; in the assay on Mus musculus [9], 100 mg/kg.
Regarding `CNCC1CCN(c2c(F)cc3c(=O)c(C(=O)O)cn(C4CC4)c3c2F)C1` (stereo not given), the DNA cleavage conc (gyrase) in the assay with Escherichia coli [1] turned out to be 0.25 µg/mL. Also, the MIC with Escherichia coli [2] came to 0.006 µg/mL (≈ 0.0159 µM); with Escherichia coli [3], 0.05 µg/mL (≈ 0.132 µM); against Enterobacter cloacae, 0.025 µg/mL (≈ 0.0662 µM); in the assay with Klebsiella pneumoniae, 0.05 µg/mL (≈ 0.132 µM); against Pseudomonas aeruginosa, 0.2 µg/mL (≈ 0.53 µM); against Providencia rettgeri, 0.2 µg/mL (≈ 0.53 µM). In addition, the MIC in the assay on Streptococcus pyogenes came to 0.006 µg/mL (≈ 0.0159 µM); in the assay with Streptococcus pneumoniae [6], 0.006 µg/mL (≈ 0.0159 µM); against Staphylococcus aureus [7], 0.025 µg/mL (≈ 0.0662 µM); with Staphylococcus aureus [8] it was 0.013 µg/mL (≈ 0.0344 µM); against Enterococcus faecalis it was 0.013 µg/mL (≈ 0.0344 µM). The ED50 in the assay on Mus musculus [4] turned out to be 2 mg/kg; in the assay with Mus musculus [5], 22 mg/kg; in the assay on Mus musculus [9], 2 mg/kg.
`CC(C)NCC1CCN(c2c(F)cc3c(=O)c(C(=O)O)cn(C4CC4)c3c2F)C1` (stereo not given) came in with a DNA cleavage conc (gyrase) with Escherichia coli [1] of 2.8 µg/mL. The MIC in the assay on Escherichia coli [2] worked out at 0.05 µg/mL (≈ 0.123 µM); with Escherichia coli [3] it was 0.1 µg/mL (≈ 0.247 µM); against Enterobacter cloacae, 0.2 µg/mL (≈ 0.493 µM); with Klebsiella pneumoniae, 0.2 µg/mL (≈ 0.493 µM); against Pseudomonas aeruginosa, 1.6 µg/mL (≈ 3.95 µM); in the assay with Providencia rettgeri, 0.4 µg/mL (≈ 0.987 µM). Also, the minimum inhibitory concentration (MIC) worked out at 0.05 µg/mL (≈ 0.123 µM) against Streptococcus pyogenes; 0.05 µg/mL (≈ 0.123 µM) in the assay with Streptococcus pneumoniae [6]; 0.05 µg/mL (≈ 0.123 µM) in the assay on Staphylococcus aureus [7]; 0.013 µg/mL (≈ 0.0321 µM) with Staphylococcus aureus [8]; 0.025 µg/mL (≈ 0.0617 µM) against Enterococcus faecalis. The ED50 was found to be 6 mg/kg with Mus musculus [4]; 1 mg/kg with Mus musculus [10]; 42 mg/kg with Staphylococcus aureus [11]; 12 mg/kg in the assay with Staphylococcus aureus [12]; 7 mg/kg in the assay on Streptococcus pneumoniae [13]; 2 mg/kg in the assay on Streptococcus pneumoniae [14].
In the case of `CNCC1CCN(c2nc3c(cc2F)c(=O)c(C(=O)O)cn3C2CC2)C1` (stereo not given), in the assay with Escherichia coli [1], the DNA cleavage conc (gyrase) stood at 1 µg/mL. The minimum inhibitory concentration (MIC) against Escherichia coli [2] is 0.05 µg/mL (≈ 0.139 µM); against Escherichia coli [3], 0.1 µg/mL (≈ 0.277 µM); with Enterobacter cloacae, 0.2 µg/mL (≈ 0.555 µM); against Klebsiella pneumoniae it was 0.2 µg/mL (≈ 0.555 µM); against Pseudomonas aeruginosa it was 0.8 µg/mL (≈ 2.22 µM); against Providencia rettgeri, 0.4 µg/mL (≈ 1.11 µM). Besides, the MIC against Bacteria is 0.05 µg/mL (≈ 0.139 µM); in the assay with Streptococcus pneumoniae [6] it was 0.025 µg/mL (≈ 0.0694 µM); in the assay with Staphylococcus aureus [7], 0.2 µg/mL (≈ 0.555 µM); in the assay on Staphylococcus aureus [8], 0.025 µg/mL (≈ 0.0694 µM); in the assay on Enterococcus faecalis it was 0.2 µg/mL (≈ 0.555 µM). In addition, the ED50 with Mus musculus [4] came to 3 mg/kg; in the assay with Mus musculus [10], 1 mg/kg; in the assay with Staphylococcus aureus [11] it was 3 mg/kg; in the assay with Staphylococcus aureus [12], 1 mg/kg; in the assay with Streptococcus pneumoniae [13], 27 mg/kg; in the assay with Streptococcus pneumoniae [14], 11 mg/kg.
Consider `Cl.NC1CCN(c2c(F)cc3c(=O)c(C(=O)O)cn(C4CC4)c3c2F)C1` (stereo not given), for which the DNA cleavage conc (gyrase) with Escherichia coli [1] was 0.1 µg/mL. Also, the MIC with Escherichia coli [2] came to 0.006 µg/mL; against Escherichia coli [3] it was 0.013 µg/mL; against Enterobacter cloacae, 0.025 µg/mL; in the assay on Klebsiella pneumoniae, 0.025 µg/mL; with Pseudomonas aeruginosa it was 0.1 µg/mL; with Providencia rettgeri, 0.05 µg/mL. Besides, the minimal inhibitory concentration (MIC) with Streptococcus pyogenes is 0.05 µg/mL; against Streptococcus pneumoniae [6] it was 0.05 µg/mL; in the assay on Staphylococcus aureus [7], 0.05 µg/mL; against Staphylococcus aureus [8], 0.025 µg/mL; against Enterococcus faecalis, 0.05 µg/mL. Moreover, the ED50 stood at 1 mg/kg in the assay on Mus musculus [4]; 0.2 mg/kg in the assay with Mus musculus [10]; 7 mg/kg in the assay on Staphylococcus aureus [11]; 3 mg/kg in the assay with Staphylococcus aureus [12]; 15 mg/kg with Streptococcus pneumoniae [13]; 6 mg/kg with Streptococcus pneumoniae [14].
As for `Cl.NC1CCN(c2c(F)cc3c(=O)c(C(=O)O)cn(C4CC4)c3c2Cl)C1` (stereo not given) [CLINAFLOXACIN HYDROCHLORIDE], the DNA cleavage conc (gyrase) in the assay with Escherichia coli [1] was determined as 0.5 µg/mL. Besides, the minimal inhibitory concentration (MIC) with Escherichia coli [2] was determined as 0.006 µg/mL; in the assay with Escherichia coli [3] it was 0.013 µg/mL; with Enterobacter cloacae, 0.025 µg/mL; in the assay on Klebsiella pneumoniae it was 0.025 µg/mL; in the assay with Pseudomonas aeruginosa it was 0.05 µg/mL; against Providencia rettgeri, 0.025 µg/mL. In addition, the minimal inhibitory concentration (MIC) was 0.05 µg/mL against Streptococcus pyogenes; 0.05 µg/mL in the assay on Streptococcus pneumoniae [6]; 0.05 µg/mL against Staphylococcus aureus [7]; 0.013 µg/mL against Staphylococcus aureus [8]; 0.05 µg/mL in the assay on Enterococcus faecalis. The ED50 with Mus musculus [4] worked out at 3 mg/kg; with Mus musculus [10] it was 0.6 mg/kg; in the assay on Staphylococcus aureus [11] it was 13 mg/kg; in the assay with Staphylococcus aureus [12], 5 mg/kg; in the assay with Streptococcus pneumoniae [13], 10 mg/kg; with Streptococcus pneumoniae [14], 4 mg/kg.
Turning to `CCNCC1CCN(c2c(F)cc3c(=O)c(C(=O)O)cn(C4CC4)c3c2F)C1` (stereo not given) [PD-117558], the DNA cleavage conc (gyrase) in the assay with Escherichia coli [1] worked out at 0.25 µg/mL. For the same compound, the minimum inhibitory concentration (MIC) with Escherichia coli [2] worked out at 0.025 µg/mL (≈ 0.0639 µM); in the assay with Escherichia coli [3], 0.05 µg/mL (≈ 0.128 µM); with Enterobacter cloacae, 0.1 µg/mL (≈ 0.255 µM); in the assay on Klebsiella pneumoniae, 0.1 µg/mL (≈ 0.255 µM); with Pseudomonas aeruginosa, 0.4 µg/mL (≈ 1.02 µM); against Providencia rettgeri it was 0.2 µg/mL (≈ 0.511 µM). Also, the MIC worked out at 0.025 µg/mL (≈ 0.0639 µM) in the assay on Streptococcus pyogenes; 0.025 µg/mL (≈ 0.0639 µM) in the assay on Streptococcus pneumoniae [6]; 0.025 µg/mL (≈ 0.0639 µM) against Staphylococcus aureus [7]; 0.006 µg/mL (≈ 0.0153 µM) against Staphylococcus aureus [8]; 0.025 µg/mL (≈ 0.0639 µM) against Enterococcus faecalis. The ED50 in the assay with Mus musculus [4] stood at 4 mg/kg; with Mus musculus [10], 1 mg/kg; in the assay with Staphylococcus aureus [11] it was 59 mg/kg; in the assay on Staphylococcus aureus [12], 40 mg/kg; in the assay with Streptococcus pneumoniae [13] it was 3 mg/kg; with Streptococcus pneumoniae [14], 2 mg/kg.
